Measurements as given in ChEMBL document CHEMBL2406998, “Discovery of benzamide analogs as negative allosteric modulators of human neuronal nicotinic receptors: pharmacophore modeling and structure-activity relationship studies” (Bioorg Med Chem, 2013).
The source made the active and inactive calls. The calls are words filed in the database; no cut-off is given here.

Columns and labels:
[1] = biological target: T1, Neuronal acetylcholine receptor; alpha4/beta2 (Homo sapiens, UniProt P17787+P43681); experiment: Antagonist activity at human alpha4beta2 nAChR expressed in HEK-tsA201 cells assessed as inhibition of epibatidine-induced intracellular calcium level by fluorescence plate reader analysis; format: cell-based
T1 sequence (P17787 whole entry): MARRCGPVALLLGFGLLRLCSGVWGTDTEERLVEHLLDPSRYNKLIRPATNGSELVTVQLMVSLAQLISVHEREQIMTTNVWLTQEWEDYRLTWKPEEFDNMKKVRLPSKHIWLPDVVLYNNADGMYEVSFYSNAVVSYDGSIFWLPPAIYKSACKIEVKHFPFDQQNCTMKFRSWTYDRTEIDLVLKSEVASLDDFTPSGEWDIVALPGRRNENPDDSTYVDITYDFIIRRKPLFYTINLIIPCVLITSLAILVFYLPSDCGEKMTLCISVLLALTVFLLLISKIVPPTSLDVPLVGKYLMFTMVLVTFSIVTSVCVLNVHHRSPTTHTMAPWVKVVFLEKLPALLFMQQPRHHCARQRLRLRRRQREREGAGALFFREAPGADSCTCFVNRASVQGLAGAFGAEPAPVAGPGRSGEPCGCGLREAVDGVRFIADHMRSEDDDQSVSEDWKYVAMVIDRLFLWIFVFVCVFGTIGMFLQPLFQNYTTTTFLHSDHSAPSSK
T1 sequence (P43681 whole entry): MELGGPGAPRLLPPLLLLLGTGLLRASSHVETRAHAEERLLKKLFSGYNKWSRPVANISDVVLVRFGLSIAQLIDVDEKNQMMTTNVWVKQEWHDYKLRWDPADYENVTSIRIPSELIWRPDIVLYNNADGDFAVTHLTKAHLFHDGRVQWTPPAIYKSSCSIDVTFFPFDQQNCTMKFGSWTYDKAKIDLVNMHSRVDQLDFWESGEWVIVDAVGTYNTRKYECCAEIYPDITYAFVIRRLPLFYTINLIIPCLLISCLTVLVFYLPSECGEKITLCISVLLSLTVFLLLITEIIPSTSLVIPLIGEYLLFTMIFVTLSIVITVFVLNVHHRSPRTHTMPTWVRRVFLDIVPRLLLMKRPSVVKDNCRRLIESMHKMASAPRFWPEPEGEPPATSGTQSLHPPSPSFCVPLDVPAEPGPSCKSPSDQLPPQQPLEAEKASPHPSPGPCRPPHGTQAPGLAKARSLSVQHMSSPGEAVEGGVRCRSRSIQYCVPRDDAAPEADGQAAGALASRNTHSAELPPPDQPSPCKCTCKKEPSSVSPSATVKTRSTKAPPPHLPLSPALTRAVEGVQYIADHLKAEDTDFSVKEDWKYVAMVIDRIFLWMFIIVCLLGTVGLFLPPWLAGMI
Outline: (§1)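 Stably transfected HEK tsA201 cells were plated 24 h ahead and grown at 37 °C, 5% CO2 in supplemented DMEM to a ~100% confluent monolayer. They were washed with HEPES-buffered Krebs, then loaded with 50% Calcium 5 NW dye for 1 h at room temperature. Compounds (HCl salts, six concentrations 0.1–100 µM, DMSO <1%) were tested against 1 µM epibatidine. Fluorescence was read at ex 485/em 525 nm every 1.5 s.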

[2] = biological target: T2, Neuronal acetylcholine receptor; alpha3/beta4 (Homo sapiens, UniProt P30926+P32297); experiment: Agonist activity at human alpha3beta4 nAChR; format: protein-complex assay
T2 sequence (P30926 whole entry): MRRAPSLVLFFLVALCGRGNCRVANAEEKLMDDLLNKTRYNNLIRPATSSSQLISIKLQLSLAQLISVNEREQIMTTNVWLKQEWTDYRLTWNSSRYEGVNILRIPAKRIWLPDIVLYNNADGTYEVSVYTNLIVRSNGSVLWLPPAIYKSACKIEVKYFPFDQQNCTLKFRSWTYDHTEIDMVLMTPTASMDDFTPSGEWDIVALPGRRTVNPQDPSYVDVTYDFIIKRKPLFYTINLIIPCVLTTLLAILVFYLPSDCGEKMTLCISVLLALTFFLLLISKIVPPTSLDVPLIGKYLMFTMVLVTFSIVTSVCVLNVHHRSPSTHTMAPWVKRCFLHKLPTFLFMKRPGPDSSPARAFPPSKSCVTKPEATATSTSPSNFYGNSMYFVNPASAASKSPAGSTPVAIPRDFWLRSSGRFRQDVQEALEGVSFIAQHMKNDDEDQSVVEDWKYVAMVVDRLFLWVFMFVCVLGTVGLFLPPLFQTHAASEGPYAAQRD
T2 sequence (P32297 whole entry): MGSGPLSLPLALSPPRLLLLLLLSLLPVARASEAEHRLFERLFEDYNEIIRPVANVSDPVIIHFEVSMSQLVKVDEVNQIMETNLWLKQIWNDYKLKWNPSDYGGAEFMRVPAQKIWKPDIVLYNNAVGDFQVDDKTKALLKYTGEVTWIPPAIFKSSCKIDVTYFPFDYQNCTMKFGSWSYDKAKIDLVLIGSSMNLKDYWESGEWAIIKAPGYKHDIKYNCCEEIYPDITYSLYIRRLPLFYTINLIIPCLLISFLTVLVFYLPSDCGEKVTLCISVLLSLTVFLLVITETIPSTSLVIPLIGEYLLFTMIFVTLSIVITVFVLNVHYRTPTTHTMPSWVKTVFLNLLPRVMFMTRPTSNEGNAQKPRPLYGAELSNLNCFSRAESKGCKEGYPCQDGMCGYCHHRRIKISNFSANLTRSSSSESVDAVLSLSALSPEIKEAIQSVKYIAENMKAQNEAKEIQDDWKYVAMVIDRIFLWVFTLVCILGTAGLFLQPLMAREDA
Outline: (§2)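 HEK tsA201 cells stably expressing the human receptor subtype, plated 24 h ahead at 37 °C, 5% CO2 in supplemented DMEM to a ~100% confluent monolayer. Washed with HEPES-buffered Krebs, loaded 1 h at room temperature with 50% Calcium 5 NW dye. Compounds as HCl salts from 0.01 M DMSO stocks, six concentrations 0.1–100 µM in HBK. Intracellular calcium fluorescence read every 1.5 s (ex 485/em 525 nm).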

[3] = biological target: T1, Neuronal acetylcholine receptor; alpha4/beta2; experiment: Agonist activity at human alpha4beta2 nAChR; format: protein-complex assay; outline: as §2
[4] = biological target: T2, Neuronal acetylcholine receptor; alpha3/beta4; experiment: Antagonist activity at human alpha3beta4 nAChR expressed in HEK-tsA201 cells assessed as inhibition of epibatidine-induced intracellular calcium level by fluorescence plate reader analysis; format: cell-based; outline: as §1
Homo sapiens = species: Homo sapiens; experiment: Selectivity ratio of IC50 for human alpha3beta4 nAChR to IC50 for human alpha4beta2 nAChR
[5] = biological target: T1, Neuronal acetylcholine receptor; alpha4/beta2; experiment: Non-competitive antagonist activity at human alpha4beta2 nAChR expressed in HEK-tsA201 cells assessed as intracellular calcium level at 0.1 to 100 uM by fluorescence plate reader analysis in presence of epibatidine; format: cell-based
Outline: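 Epibatidine concentration-response curves were run with and without test compound on hα4β2-expressing HEK tsA201 cells. The read-out was the calcium accumulation assay: cells loaded with Calcium 5 NW dye for 1 h at room temperature in HEPES-buffered Krebs, fluorescence read at ex 485/em 525 nm every 1.5 s. Compound dilutions of 0.1–100 µM were made from DMSO stocks, with DMSO below 1%.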

Compound | IC50 [1] [µM] | Activity [2] | Activity [3] | IC50 [4] [µM] | Ratio IC50 (Homo sapiens) | Activity [5]
CNC1(C)C2CCC(C2)C1(C)C (stereo not drawn) [MECAMYLAMINE] | 0.6 | – | – | – | – | –
CCCOc1ccc(C(=O)Nc2cccc(Cl)n2)cc1 | – | – | inactive | – | – | –
C=CCOc1ccc(C(=O)Nc2cccc(Cl)n2)cc1 | – | – | inactive | – | – | –
CCCOc1ccc(C(=O)Nc2cccc(Nc3ccc(F)cc3)n2)cc1 | – | inactive | inactive | – | – | –
CCCOc1ccc(C(=O)Nc2cnccn2)cc1 | 23.2 | inactive | inactive | – | – | –
CCCOc1ccc(C(=O)Nc2cccc(Nc3ccccc3F)n2)cc1 | – | inactive | inactive | – | – | –
COc1cc2c3cc1Oc1cc(ccc1O)C[C@@H]1c4c(cc(OC)c(O)c4Oc4ccc(cc4)C[C@@H]3N(C)CC2)CC[N+]1(C)C | 9.2 | – | – | 6.8 | – | –
CCCOc1ccc(C(=O)Nc2cccc(Nc3ccc(OC)cc3)n2)cc1 | – | inactive | inactive | – | – | –
CCCOc1ccc(C(=O)Nc2cccc(Nc3ccccc3)n2)cc1 | – | inactive | inactive | – | – | –
CCCOc1ccc(C(=O)Nc2cccc(Br)n2)cc1 | – | – | inactive | – | – | –
CCCOc1ccc(C(=O)Nc2cccc(Nc3ccc(Cl)cc3)n2)cc1 | – | inactive | inactive | – | – | –
CCCOc1ccc(C(=O)Nc2cccc(Nc3cccc(F)c3)n2)cc1 | – | inactive | inactive | – | – | –

Other lines, results leading:

IC50 [1] [µM] | Activity [2] | Activity [3] | IC50 [4] [µM] | Ratio IC50 (Homo sapiens) | Activity [5] | Compound
– | inactive | inactive | – | – | – | CCCOc1ccc(C(=O)Nc2cccc(CC)n2)cc1
– | inactive | inactive | – | – | – | CCCOc1ccc(C(=O)Nc2cccc(N3CCCCC3)n2)cc1
– | inactive | inactive | – | – | – | C=CCOc1ccc(C(=O)Nc2cccc(Br)n2)cc1
19.6 | inactive | inactive | 24.7 | 1.3 | – | C=C(C)COc1ccc(C(=O)Nc2cccc(C)n2)cc1
– | inactive | inactive | – | – | – | CCCCCNc1cccc(NC(=O)c2ccc(OCCC)cc2)n1
– | inactive | inactive | – | – | – | C=CCOc1ccc(C(=O)Nc2cccc(NCCC)n2)cc1
– | inactive | inactive | – | – | – | C=CCOc1ccc(C(=O)Nc2ccccn2)cc1
– | inactive | inactive | – | – | Active | C=CCOc1ccc(C(=O)Nc2cccc(C)n2)cc1
17.1 | inactive | inactive | 17.4 | 1 | – | CCOc1ccc(C(=O)Nc2cc(C)cc(C)n2)cc1
– | inactive | inactive | – | – | – | CCCCCCNc1cccc(NC(=O)c2ccc(OCCC)cc2)n1
– | inactive | inactive | – | – | – | CCCOc1ccc(C(=O)Nc2cccc(NCc3ccccc3)n2)cc1
– | inactive | inactive | – | – | – | CCCNc1cccc(NC(=O)c2ccc(OCCC)cc2)n1
19.4 | inactive | inactive | 21.7 | 1.1 | – | C#CCOc1ccc(C(=O)Nc2cccc(C)n2)cc1
– | inactive | inactive | – | – | – | CCCCNc1cccc(NC(=O)c2ccc(OCCC)cc2)n1
– | inactive | inactive | – | – | – | C=CCOc1ccc(C(=O)Nc2cccc(CC)n2)cc1
– | inactive | inactive | – | – | – | C=CCOc1ccc(C(=O)Nc2cccc(NCCCC)n2)cc1
